In ChEMBL document CHEMBL3045565, “Microwave synthesis, characterization and bio-efficacy evaluation of novel chalcone based 6-carbethoxy-2-cyclohexen-1-one and 2H-indazol-3-ol derivatives” (Eur J Med Chem, 2013):
Converted amounts (≈) assume the structure as drawn.

Key:
Type in all cases: functional
Xanthomonas oryzae [1] = assay: Antibacterial activity against Xanthomonas oryzae ITCC B-47 assessed as as growth inhibition at 25 ug/disk after 24 hr by disk diffusion method; settings: ITCC B-47, 24 h, read-out: DIZ
Dickeya chrysanthemi [2] = assay: Antibacterial activity against Erwinia chrysanthemi ITCC B-40 assessed as as growth inhibition at 25 ug/disk after 24 hr by disk diffusion method; settings: ITCC B-40, 24 h, read-out: DIZ
Pseudomonas aeruginosa [3] = assay: Antibacterial activity against Pseudomonas aeruginosa MTCC 2581 assessed as growth inhibition at 25 ug/disk after 24 hr by disk diffusion method; settings: MTCC 2581, 24 h, read-out: DIZ
Staphylococcus aureus [4] = assay: Antibacterial activity against Staphylococcus aureus MTCC 3160 assessed as growth inhibition at 25 ug/disk after 24 hr by disk diffusion method; settings: MTCC 3160, 24 h, read-out: DIZ
Klebsiella pneumoniae [5] = assay: Antibacterial activity against Klebsiella pneumoniae MTCC 7028 assessed as growth inhibition at 25 ug/disk after 24 hr by disk diffusion method; settings: MTCC 7028, 24 h, read-out: DIZ
Bacillus pumilus [6] = assay: Antibacterial activity against Bacillus pumilus MTCC 2466 assessed as growth inhibition at 25 ug/disk after 24 hr by disk diffusion method; settings: MTCC 2466, 24 h, read-out: DIZ
Bacillus thuringiensis [7] = assay: Antibacterial activity against Bacillus thuringiensis MTCC 6941 assessed as growth inhibition at 25 ug/disk after 24 hr by disk diffusion method; settings: MTCC 6941, 24 h, read-out: DIZ
Dickeya chrysanthemi [8] = assay: Antibacterial activity against Erwinia chrysanthemi ITCC B-40 assessed as as growth inhibition after 24 hr by broth dilution method; settings: ITCC B-40, 24 h
Outline: (§1)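 Broth dilution, with streptomycin as the standard. MIC was taken as the lowest concentration giving more than 90% bacterial inhibition.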

Xanthomonas oryzae [9] = assay: Antibacterial activity against Xanthomonas oryzae ITCC B-47 assessed as as growth inhibition at 100 ug/disk after 24 hr by disk diffusion method; settings: ITCC B-47, 24 h, read-out: DIZ
Dickeya chrysanthemi [10] = assay: Antibacterial activity against Erwinia chrysanthemi ITCC B-40 assessed as as growth inhibition at 100 ug/disk after 24 hr by disk diffusion method; settings: ITCC B-40, 24 h, read-out: DIZ
Outline: (§2)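 Disk diffusion on nutrient agar. Strains kept on NA slants at 37 °C and subcultured in nutrient broth before testing. A log-phase culture was spread on solidified medium, and sterile disks were loaded with compound from DMSO stock. DMSO served as control, with commercial antibiotics for reference. Plates ran 24 h at 37 °C, and inhibition zones (mm) were read in quadruplicate.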

Rhizoctonia solani = assay: Antifungal activity against Rhizoctonia solani ITCC 5563 by food poisoning method
Outline: (§3)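 Poisoned food technique on PDA at several concentrations. A 5 mm mycelial plug from the growing edge of a 2-week-old colony was placed inoculum-side down at the plate centre. Plates incubated at 27 °C until control growth was nearly complete. Colony diameter measured, percent inhibition calculated against control, LC50 derived. Four replicates per treatment.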

Athelia rolfsii = assay: Antifungal activity against Athelia rolfsii ITCC 6181 by food poisoning method; settings: Agroathelia rolfsii; outline: as §3
[11] = system: Radical scavenging activity; assay: Antioxidant activity assessed as DPPH free radical scavenging activity after 20 min by UV-Vis spectrophotometric analysis; set-up: concentration or dose not given beside the values
Outline: (§4)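 DPPH radical scavenging: samples were held at room temperature for 20 min in the dark, and absorbance was read at 517 nm. The control contained DMSO without compound, and methanol was used for baseline correction. Scavenging percentage was calculated from the absorbances.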

Pseudomonas aeruginosa [12] = assay: Antibacterial activity against Pseudomonas aeruginosa MTCC 2581 assessed as growth inhibition at 100 ug/disk after 24 hr by disk diffusion method; settings: MTCC 2581, 24 h, read-out: DIZ; outline: as §2
Staphylococcus aureus [13] = assay: Antibacterial activity against Staphylococcus aureus MTCC 3160 assessed as growth inhibition at 100 ug/disk after 24 hr by disk diffusion method; settings: MTCC 3160, 24 h, read-out: DIZ; outline: as §2
Klebsiella pneumoniae [14] = assay: Antibacterial activity against Klebsiella pneumoniae MTCC 7028 assessed as growth inhibition at 100 ug/disk after 24 hr by disk diffusion method; settings: MTCC 7028, 24 h, read-out: DIZ; outline: as §2
Bacillus pumilus [15] = assay: Antibacterial activity against Bacillus pumilus MTCC 2466 assessed as growth inhibition at 100 ug/disk after 24 hr by disk diffusion method; settings: MTCC 2466, 24 h, read-out: DIZ; outline: as §2
Bacillus thuringiensis [16] = assay: Antibacterial activity against Bacillus thuringiensis MTCC 6941 assessed as growth inhibition at 100 ug/disk after 24 hr by disk diffusion method; settings: MTCC 6941, 24 h, read-out: DIZ; outline: as §2
Klebsiella pneumoniae [17] = assay: Antibacterial activity against Klebsiella pneumoniae MTCC 7028 assessed as growth inhibition after 24 hr by broth dilution method; settings: MTCC 7028, 24 h; outline: as §1
[18] = system: Radical scavenging activity; assay: Antioxidant activity assessed as DPPH free radical scavenging activity at 400 ug/mL after 20 min by UV-Vis spectrophotometric analysis; outline: as §4
[19] = system: Radical scavenging activity; assay: Antioxidant activity assessed as DPPH free radical scavenging activity at 500 ug/mL after 20 min by UV-Vis spectrophotometric analysis; outline: as §4
[20] = system: Radical scavenging activity; assay: Antioxidant activity assessed as DPPH free radical scavenging activity at 300 ug/mL after 20 min by UV-Vis spectrophotometric analysis; outline: as §4
[21] = system: Radical scavenging activity; assay: Antioxidant activity assessed as DPPH free radical scavenging activity at 100 ug/mL after 20 min by UV-Vis spectrophotometric analysis; outline: as §4
[22] = system: Radical scavenging activity; assay: Antioxidant activity assessed as DPPH free radical scavenging activity at 200 ug/mL after 20 min by UV-Vis spectrophotometric analysis; outline: as §4
[23] = system: Radical scavenging activity; assay: Antioxidant activity assessed as DPPH free radical scavenging activity at 60 ug/mL after 20 min by UV-Vis spectrophotometric analysis; outline: as §4
[24] = system: Radical scavenging activity; assay: Antioxidant activity assessed as DPPH free radical scavenging activity at 80 ug/mL after 20 min by UV-Vis spectrophotometric analysis; outline: as §4
[25] = system: Radical scavenging activity; assay: Antioxidant activity assessed as DPPH free radical scavenging activity at 40 ug/mL after 20 min by UV-Vis spectrophotometric analysis; outline: as §4
[26] = system: Radical scavenging activity; assay: Antioxidant activity assessed as DPPH free radical scavenging activity at 20 ug/mL after 20 min by UV-Vis spectrophotometric analysis; outline: as §4
[27] = system: Radical scavenging activity; assay: Antioxidant activity assessed as DPPH free radical scavenging activity at 10 ug/mL after 20 min by UV-Vis spectrophotometric analysis; outline: as §4

Compound	zone of inhibition at 25 µg/disc (Xanthomonas oryzae [1])	zone of inhibition at 25 µg/disc (Dickeya chrysanthemi [2])	zone of inhibition at 25 µg/disc (Pseudomonas aeruginosa [3])	zone of inhibition at 25 µg/disc (Staphylococcus aureus [4])	zone of inhibition at 25 µg/disc (Klebsiella pneumoniae [5])	zone of inhibition at 25 µg/disc (Bacillus pumilus [6])	zone of inhibition at 25 µg/disc (Bacillus thuringiensis [7])	MIC (Dickeya chrysanthemi [8])	zone of inhibition at 100 µg/disc (Xanthomonas oryzae [9])	zone of inhibition at 100 µg/disc (Dickeya chrysanthemi [10])	LC50 (Rhizoctonia solani)	LC50 (Athelia rolfsii)	Activity [11]	zone of inhibition at 100 µg/disc (Pseudomonas aeruginosa [12])	zone of inhibition at 100 µg/disc (Staphylococcus aureus [13])	zone of inhibition at 100 µg/disc (Klebsiella pneumoniae [14])	zone of inhibition at 100 µg/disc (Bacillus pumilus [15])	zone of inhibition at 100 µg/disc (Bacillus thuringiensis [16])	Activity [18]	Activity [19]	further results
CC1(C)S[C@@H]2[C@H](NC(=O)[C@H](N)c3ccccc3)C(=O)N2[C@H]1C(=O)O [AMPICILLIN]	5 mm	20 mm	10 mm	10 mm	10 mm	20 mm	0 mm	–	–	–	–	–	–	–	–	–	–	–	–	–	–
CCOC(=O)C1C(=O)C=C(c2ccccc2)CC1c1ccc(OC)cc1 (centres undefined)	–	–	–	–	–	–	–	5.9 µg/mL (≈ 16.8 µM)	0 mm	15 mm	116 µg/mL (≈ 331 µM)	347 µg/mL (≈ 990 µM)	2.69%	0 mm	0 mm	0 mm	0 mm	0 mm	–	–	–
NC[C@H]1O[C@H](O[C@H]2[C@H](O)[C@@H](O[C@H]3O[C@H](CO)[C@@H](O)[C@H](N)[C@H]3O)[C@H](N)C[C@@H]2N)[C@H](O)[C@@H](O)[C@@H]1O [KANAMYCIN]	0 mm	0 mm	0 mm	10 mm	15 mm	0 mm	15 mm	–	–	–	–	–	–	–	–	–	–	–	–	–	–
CN[C@@H]1[C@H](O[C@H]2[C@H](O[C@H]3[C@H](O)[C@@H](O)[C@H](N=C(N)N)[C@@H](O)[C@@H]3N=C(N)N)O[C@@H](C)[C@]2(O)C=O)O[C@@H](CO)[C@H](O)[C@H]1O [STREPTOMYCIN]	20 mm	20 mm	20 mm	20 mm	20 mm	15 mm	20 mm	4.6 µg/mL (≈ 7.91 µM)	–	–	–	–	–	–	–	–	–	–	–	–	MIC (Klebsiella pneumoniae [17]): 3.1 µg/mL (≈ 5.33 µM)
COc1cc(C2CC(c3ccccc3)=Cc3n[nH]c(O)c32)cc(OC)c1OC (centres undefined)	–	–	–	–	–	–	–	–	0 mm	0 mm	917 µg/mL (≈ 2420 µM)	1020 µg/mL (≈ 2710 µM)	67.1%	0 mm	0 mm	0 mm	0 mm	0 mm	90.5%	90.8%	Activity [20]: 91.2%; Activity [21]: 91.8%; Activity [22]: 92.3%; Activity [23]: 86.4%; Activity [24]: 90.7%; Activity [25]: 67.1%; Activity [26]: 31.5%; Activity [27]: 18.1%; IC50 [11]: 22.28 µg/mL (≈ 58.9 µM)
O=c1[nH][nH]c2c1C(c1ccccc1)CC(c1ccc(F)cc1)=C2 (centres undefined)	–	–	–	–	–	–	–	–	0 mm	0 mm	669 µg/mL (≈ 2180 µM)	912 µg/mL (≈ 2980 µM)	70.5%	0 mm	0 mm	15 mm	0 mm	0 mm	90.8%	90.8%	Activity [20]: 90.7%; Activity [21]: 91%; Activity [22]: 92.2%; Activity [23]: 86.9%; Activity [24]: 89%; Activity [25]: 70.5%; Activity [26]: 30.4%; Activity [27]: 23.5%; IC50 [11]: 23.71 µg/mL (≈ 77.4 µM); MIC (Klebsiella pneumoniae [17]): 24.7 µg/mL (≈ 80.6 µM)
CCOC(=O)C1C(=O)C=C(c2ccc(Cl)cc2)CC1c1ccc(OC)cc1 (centres undefined)	–	–	–	–	–	–	–	73.6 µg/mL (≈ 191 µM)	0 mm	15 mm	58 µg/mL (≈ 151 µM)	372 µg/mL (≈ 967 µM)	4.74%	0 mm	0 mm	0 mm	0 mm	0 mm	–	–	–
COc1ccc(C2CC(c3ccccc3)=Cc3n[nH]c(O)c32)cc1OC (centres undefined)	–	–	–	–	–	–	–	–	0 mm	0 mm	696 µg/mL (≈ 2000 µM)	817 µg/mL (≈ 2340 µM)	69.9%	5 mm	0 mm	0 mm	0 mm	0 mm	90.5%	90.8%	Activity [20]: 91.9%; Activity [21]: 91.8%; Activity [22]: 91.9%; Activity [23]: 87.6%; Activity [24]: 90.9%; Activity [25]: 69.9%; Activity [26]: 30.2%; Activity [27]: 18.1%; IC50 [11]: 21.98 µg/mL (≈ 63.1 µM)
